Key:
[1] = molecular target: T1, adrenergic α1A receptor (Homo sapiens, UniProt P35348); test: secondary pharmacology screens, α1A; type: biochemical; details: 10 µM
T1 sequence (P35348 1-466): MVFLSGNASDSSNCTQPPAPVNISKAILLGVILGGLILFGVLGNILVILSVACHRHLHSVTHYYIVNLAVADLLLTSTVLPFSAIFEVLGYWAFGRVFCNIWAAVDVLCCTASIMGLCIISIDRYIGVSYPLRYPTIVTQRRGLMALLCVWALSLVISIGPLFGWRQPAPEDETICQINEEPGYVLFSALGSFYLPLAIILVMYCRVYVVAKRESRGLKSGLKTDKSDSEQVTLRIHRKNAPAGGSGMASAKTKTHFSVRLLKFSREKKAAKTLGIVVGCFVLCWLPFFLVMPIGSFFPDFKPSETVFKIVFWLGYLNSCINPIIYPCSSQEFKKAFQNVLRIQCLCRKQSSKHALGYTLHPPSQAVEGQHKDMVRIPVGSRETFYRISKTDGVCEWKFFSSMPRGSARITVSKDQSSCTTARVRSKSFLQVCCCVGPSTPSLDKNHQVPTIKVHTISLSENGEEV

[2] = molecular target: T2, adrenergic α1B receptor (Homo sapiens, UniProt P35368); test: secondary pharmacology screens, α1B; type: biochemical; details: 10 µM
T2 sequence (P35368 1-520): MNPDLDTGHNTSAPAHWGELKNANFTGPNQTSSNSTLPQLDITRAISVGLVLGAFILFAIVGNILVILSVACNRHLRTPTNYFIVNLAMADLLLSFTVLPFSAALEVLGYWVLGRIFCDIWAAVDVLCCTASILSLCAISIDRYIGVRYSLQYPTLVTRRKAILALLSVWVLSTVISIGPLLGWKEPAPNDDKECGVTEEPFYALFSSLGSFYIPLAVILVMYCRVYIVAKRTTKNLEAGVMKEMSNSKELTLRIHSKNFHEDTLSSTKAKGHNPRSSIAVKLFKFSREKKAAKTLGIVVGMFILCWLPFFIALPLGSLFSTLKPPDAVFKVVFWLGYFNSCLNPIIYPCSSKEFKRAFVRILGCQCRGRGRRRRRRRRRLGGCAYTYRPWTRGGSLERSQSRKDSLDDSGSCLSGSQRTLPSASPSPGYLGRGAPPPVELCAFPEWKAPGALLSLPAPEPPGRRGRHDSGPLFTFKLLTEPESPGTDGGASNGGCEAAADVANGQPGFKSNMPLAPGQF

[3] = dog pharmacokinetics; type: in vivo
[4] = system: phospholipidosis (PLD); test: in vitro PLD screen; type: cell-based; details: read-out: EC50 (phospholipogenic, in vitro); in vitro PLD screen; unpublished data
[5] = system: mitochondrial oxidative phosphorylation; test: mitochondrial oxidative phosphorylation inhibition; type: biochemical; details: unpublished data
[6] = system: beagle dogs; test: 3-month toxicity study, in-life, clinical pathology and pathology; type: in vivo
How it was run: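 Beagles aged 9 months received 0, 7, 15 or 30 mg/kg/day by oral gavage for 3 months in 0.1 M lactic acid (pH 3.0). Groups were 3/sex/dose, with 3/sex added for 5-week recovery in control and high dose. Neurologic examination was done. Clinical pathology: pretest, Weeks 6, 13, end of recovery. Full tissue list including dorsal root ganglia. Eyes/optic nerve fixed in Davidson's, sciatic nerve in Bouin's, others in formalin. Sections ~5 µm, H&E.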

[7] = 1-month; type: in vivo, beagle dogs; details: dog; for mean brain concentration relative to that at 2.3 mg/kg: 4 weeks
How it was run: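 Beagles (7 males, 5 females) were dosed once daily by oral gavage for 4 weeks at 0, 2.3, 14 or 47 mg/kg/day. The vehicle was 0.1 M lactic acid in water (pH 3.0) at 5 mL/kg. Plasma was sampled on Days 1, 7 and 28. At necropsy, brain stem, hippocampus and frontal lobe were taken for drug measurement. Terminal plasma and brain concentrations are reported.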

[8] = rat systemic and brain exposure; type: in vivo; details: 25 mg/kg/day (NOEL for neuropathology), unpublished results
[9] = molecular target: human 5-hydroxytryptamine 1B (serotonin, or 5-HT1B) receptor; details: antagonist; cited from earlier work
[10] = system: brain 5-HT1B receptors; details: non-human primates; cited from earlier work
[11] = cited from earlier work
[12] = system: p-glycoprotein; details: cited from earlier work
[13] = Female 15 mg/kg/day (N=3), 3 months
[14] = Female 15 mg/kg/day (N=3), 3 months, highest incidence shown
[15] = Female 30 mg/kg/day (N=2), after 5 weeks of recovery
[16] = Female 30 mg/kg/day (N=5), after 3 months of dosing
[17] = Male 7 mg/kg/day (N=3), 3 months, highest incidence shown
[18] = Male 15 mg/kg/day (N=3), 3 months
[19] = Male 15 mg/kg/day (N=3), 3 months, highest incidence shown
[20] = Male 30 mg/kg/day (N=3), 3 months
[21] = Male 30 mg/kg/day (N=3), 3 months, highest incidence shown
[22] = Male 30 mg/kg/day (N=3), after 5 weeks of recovery
[23] = Male 30 mg/kg/day (N=6), after 3 months of dosing
[24] = dog, 30 mg/kg/day 3 months then 5-week recovery
[25] = dog, 30 mg/kg/day males, Week 3 until end of dosing
[26] = dog, 30 mg/kg/day, after 3 months

COc1cc2c(c(N3CCN(C)CC3)c1)O[C@@H](C(=O)Nc1ccc(N3CCOCC3)cc1)CC2 [AZD3783, (2R)-6-methoxy-8-(4-methylpiperazin-1-yl)-N-(4-morpholin-4-ylphenyl) chromane-2-carboxamide]
activity at adrenergic α1A receptor [1]: antagonist
activity at adrenergic α1B receptor [2]: antagonist
steady state volume of distribution [3]: 4.3 L/kg
plasma clearance ([3]; after IV dosing): 18 mL/min/kg
F (oral) ([3]; oral dosing): 58%
EC50 [4]: 164 µM
inhibition of mitochondrial oxidative phosphorylation [5]: not a direct inhibitor
D.R. ganglion: cerv., thoracic, lumbar: Vacuolation; ganglion cell (incidence) ([6]; Female 7 mg/kg/day (N=3), 3 months, highest incidence shown): 2
Ophthalmologic finding: Normal (number of dogs) ([6]; Female 7 mg/kg/day (N=3), after 3 months of dosing): 3
Brain: Degeneration/necrosis; neuronal (incidence) [6, 13]: 1
Brain: Degeneration: nerve fiber (incidence) [6, 13]: 1
Brain: Gliosis (incidence) [6, 13]: 1
Brain: Vacuolation: neuronal (incidence) [6, 13]: 2
D.R. ganglion: cerv., thoracic, lumbar: Inflammation (incidence) [6, 14]: 2
D.R. ganglion: cerv., thoracic, lumbar: Vacuolation; ganglion cell (incidence) [6, 14]: 3
Ophthalmologic finding: Normal (number of dogs) ([6]; Female 15 mg/kg/day (N=3), after 3 months of dosing): 3
Ophthalmologic finding: Chorioretinal scar (number of dogs) [6, 15]: 1
Ophthalmologic finding: Normal (number of dogs) [6, 15]: 1
Ophthalmologic finding: Retinal detachment (number of dogs) [6, 15]: 1
Ophthalmologic finding: Normal (number of dogs) [6, 16]: 2
Ophthalmologic finding: Retinal detachment (number of dogs) [6, 16]: 2
Ophthalmologic finding: Retinal hemorrhage (number of dogs) [6, 16]: 2
Ophthalmologic finding: Vitreal hemorrhage (number of dogs) [6, 16]: 1
D.R. ganglion: cerv., thoracic, lumbar: Inflammation (incidence) [6, 17]: 1
D.R. ganglion: cerv., thoracic, lumbar: Vacuolation; ganglion cell (incidence) [6, 17]: 1
Ophthalmologic finding: Normal (number of dogs) ([6]; Male 7 mg/kg/day (N=3), after 3 months of dosing): 3
Brain: Degeneration: nerve fiber (incidence) [6, 18]: 1
Brain: Vacuolation: neuronal (incidence) [6, 18]: 3
Eye/Optic nerve: Degeneration, optic nerve fiber (incidence) [6, 18]: 1
Eye/Optic nerve: Inflammation: retina (incidence) [6, 18]: 1
D.R. ganglion: cerv., thoracic, lumbar: Degeneration: nerve fiber (incidence) [6, 19]: 2
D.R. ganglion: cerv., thoracic, lumbar: Inflammation (incidence) [6, 19]: 2
D.R. ganglion: cerv., thoracic, lumbar: Vacuolation; ganglion cell (incidence) [6, 19]: 3
Ophthalmologic finding: Normal (number of dogs) ([6]; Male 15 mg/kg/day (N=3), after 3 months of dosing): 3
Brain: Degeneration/necrosis; neuronal (incidence) [6, 20]: 3
Brain: Degeneration: nerve fiber (incidence) [6, 20]: 3
Brain: Gliosis (incidence) [6, 20]: 3
Brain: Inflammation: perivascular (incidence) [6, 20]: 3
Brain: Vacuolation: neuronal (incidence) [6, 20]: 3
Eye/Optic nerve: Degeneration, optic nerve fiber (incidence) [6, 20]: 1
Eye/Optic nerve: Inclusion: retina (incidence) [6, 20]: 3
Eye/Optic nerve: Inflammation: retina (incidence) [6, 20]: 1
Sciatic nerve: Degeneration: nerve fiber (incidence) [6, 20]: 1
D.R. ganglion: cerv., thoracic, lumbar: Degeneration: nerve fiber (incidence) [6, 21]: 3
D.R. ganglion: cerv., thoracic, lumbar: Inflammation (incidence) [6, 21]: 2
D.R. ganglion: cerv., thoracic, lumbar: Vacuolation; ganglion cell (incidence) [6, 21]: 3
Spinal cord, cerv., thoracic, lumbar: Degeneration: nerve fiber (incidence) [6, 21]: 2
Ophthalmologic finding: Chorioretinal scar (number of dogs) [6, 22]: 2
Ophthalmologic finding: Tepatum hyperreflectivity (number of dogs) [6, 22]: 1
Ophthalmologic finding: Normal (number of dogs) [6, 23]: 2
Ophthalmologic finding: Retinal detachment (number of dogs) [6, 23]: 2
Ophthalmologic finding: Retinal hemorrhage (number of dogs) [6, 23]: 3
Ophthalmologic finding: Vitreal hemorrhage (number of dogs) [6, 23]: 1
GLDH increase vs pretest ([6]; decedent female, 30 mg/kg/day): 2 fold
WBC increase vs pretest ([6]; decedent female, 30 mg/kg/day): < 2 fold
neutrophils increase vs pretest ([6]; decedent female, 30 mg/kg/day): 2 fold
bile increase vs pretest ([6]; decedent female, 30 mg/kg/day, Day 84): 5 fold
brain findings after recovery [6, 24]: extensive neuronal loss accompanied by marked astrogliosis
reversibility of pathological lesions (except thymus and bone marrow) [6, 24]: still present after the 5-week recovery period
ALT group mean elevation vs. pretest [6, 25]: ca. 2 fold
GLDH group mean elevation vs. pretest [6, 25]: ca. 4 fold
platelet counts increase [6, 26]: 24–30%
reticulocytes (% and total count) decrease [6, 26]: 42–50%
NOEL ([6]; dog, 3-month study): not established
severity of lesions in the brain ([6]; dog, 3-month, 15 and 30 mg/kg/day): dose-related and ranged from slight to moderate
ophthalmologic observations ([6]; dog, 3-month, Week 6 examination): No treatment-related ophthalmologic observations
gallbladder microscopic findings ([6]; dog, 3-month, all treated groups): pigment deposit (lamina propria) was noted in all animals in the treated groups
mean brain concentration relative to that at 2.3 mg/kg ([7]; 14 mg/kg): 38 fold
mean brain concentration relative to that at 2.3 mg/kg ([7]; 47 mg/kg): 460 fold
brain/plasma concentration ratio ([7]; across the dose range, after 4 weeks of dosing): approximately 4
AUC [8]: 84 µM·h
Ki [9]: 0.0125 µM
binding to brain 5-HT1B receptors (PET) [10]: bind dose-dependently
blood brain barrier crossing [11]: readily crosses the blood brain barrier
p-glycoprotein substrate [12]: not likely to be a p-glycoprotein substrate

Source: paper PMC4000071 (Journal of Toxicologic Pathology, 2014)
